Experimental data published in ChEMBL document CHEMBL1127405, “Synthesis and antitumor evaluation of bis[(pivaloyloxy)methyl] 2'-deoxy-5-fluorouridine 5'-monophosphate (FdUMP): a strategy to introduce nucleotides into cells” (J Med Chem, 1994).

Columns and labels:
Assay type in all cases: functional
Mus musculus [1] = assay: The compound was tested for increase in life span for mice implanted intraperitoneally with P-388/FU Leukemia cell line at 67 mg/kg; conditions: P388, ip, route intraperitoneal
Summary of the method: (§1)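 Male BDF1 mice, six per group, implanted ip with 1×10^6 P-388/0 or P-388/FU cells on day 0. Dosed ip daily for 5 days from 24 h post-implant, in saline or Emulphor 620 vehicle. Mice observed until death. %ILS = (T/C − 1)×100, from median survival of treated mice (T) versus saline-treated controls (C).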

Mus musculus [2] = assay: The compound was tested for increase in life span for mice implanted intraperitoneally with P-388/0 Leukemia cell line at 100 mg/kg; conditions: P388, ip, route intraperitoneal; summary of the method: as §1
Mus musculus [3] = assay: The compound was tested for increase in life span for mice implanted intraperitoneally with P-388/0 Leukemia cell line at 150 mg/kg; conditions: P388, ip, route intraperitoneal; summary of the method: as §1
Mus musculus [4] = assay: The compound was tested for increase in life span for mice implanted intraperitoneally with P-388/0 Leukemia cell line at 67 mg/kg; conditions: P388, ip, route intraperitoneal; summary of the method: as §1
Mus musculus [5] = assay: The compound was tested for increase in life span for mice implanted intraperitoneally with P-388/FU Leukemia cell line at 100 mg/kg; conditions: P388, ip, route intraperitoneal; summary of the method: as §1
Mus musculus [6] = assay: The compound was tested for increase in life span for mice implanted intraperitoneally with P-388/FU Leukemia cell line at 150 mg/kg; conditions: P388, ip, route intraperitoneal; summary of the method: as §1
Mus musculus [7] = assay: The compound was tested for mean survival time for 15 mice implanted Intraperitoneally with P-388/0 Leukemia cell line at 100 mg/kg; conditions: route intraperitoneal
Summary of the method: (§2)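 P-388/0 or P-388/FU cells (1×10^6) implanted ip into male BDF1 mice on day 0. Dosing was ip, daily for 5 consecutive days beginning 24 h later, in saline or Emulphor 620 vehicle. Six mice per treated group. Animals followed to death and median survival time recorded in days. The control group had 15 mice.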

Mus musculus [8] = assay: The compound was tested for mean survival time for 15 mice implanted Intraperitoneally with P-388/0 Leukemia cell line at 150 mg/kg; conditions: route intraperitoneal; summary of the method: as §2
Mus musculus [9] = assay: The compound was tested for mean survival time for 15 mice implanted Intraperitoneally with P-388/0 Leukemia cell line at 67 mg/kg; conditions: route intraperitoneal; summary of the method: as §2
Mus musculus [10] = assay: The compound was tested for mean survival time for 15 mice implanted Intraperitoneally with P-388/FU Leukemia cell line at 100 mg/kg; conditions: route intraperitoneal; summary of the method: as §2
Mus musculus [11] = assay: The compound was tested for mean survival time for 15 mice implanted Intraperitoneally with P-388/FU Leukemia cell line at 150 mg/kg; conditions: route intraperitoneal; summary of the method: as §2
Mus musculus [12] = assay: The compound was tested for […] implanted Intraperitoneally with P-388/FU Leukemia cell line at 67 mg/kg; conditions: route intraperitoneal
Mus musculus [13] = assay: The compound was tested for change in weight for mice implanted intraperitoneally with P-388/FU Leukemia cell line at 150 mg/kg; conditions: route intraperitoneal
Summary of the method: (§3)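 Male BDF1 mice inoculated ip on day 0 with 1 × 10^6 leukemia cells (six mice per group, average weight 22 g). Dosing ip once daily for 5 consecutive days starting 24 h after implantation. Fluoropyrimidine references in 0.9% saline; prodrugs formulated with Emulphor 620; vehicle controls 0.2 mL. Percent body weight change recorded per group.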

Mus musculus [14] = assay: The compound was tested for change in weight for mice implanted intraperitoneally with P-388/0 Leukemia cell line at 100 mg/kg; conditions: route intraperitoneal; summary of the method: as §3
Mus musculus [15] = assay: The compound was tested for change in weight for mice implanted intraperitoneally with P-388/0 Leukemia cell line at 150 mg/kg; conditions: route intraperitoneal; summary of the method: as §3
Mus musculus [16] = assay: The compound was tested for change in weight for mice implanted intraperitoneally with P-388/0 Leukemia cell line at 67 mg/kg; conditions: route intraperitoneal; summary of the method: as §3
Mus musculus [17] = assay: The compound was tested for change in weight for mice implanted intraperitoneally with P-388/FU Leukemia cell line at 67 mg/kg; conditions: route intraperitoneal; summary of the method: as §3
Mus musculus [18] = assay: The compound was tested for change in weight for mice implanted intraperitoneally with P-388/FU Leukemia cell line at 100 mg/kg; conditions: route intraperitoneal; summary of the method: as §3
Mus musculus [19] = assay: The compound was tested for increase in life span for mice implanted intraperitoneally with P-388/FU Leukemia cell line at 40 mg/kg; conditions: P388, ip, route intraperitoneal; summary of the method: as §1
Mus musculus [20] = assay: The compound was tested for increase in life span for mice implanted intraperitoneally with P-388/FU Leukemia cell line at 20 mg/kg; conditions: P388, ip, route intraperitoneal; summary of the method: as §1
Mus musculus [21] = assay: The compound was tested for increase in life span for mice implanted intraperitoneally with P-388/0 Leukemia cell line at 20 mg/kg; conditions: P388, ip, route intraperitoneal; summary of the method: as §1
Mus musculus [22] = assay: The compound was tested for increase in life span for mice implanted intraperitoneally with P-388/0 Leukemia cell line at 30 mg/kg; conditions: P388, ip, route intraperitoneal; summary of the method: as §1
Mus musculus [23] = assay: The compound was tested for increase in life span for mice implanted intraperitoneally with P-388/FU Leukemia cell line at 30 mg/kg; conditions: P388, ip, route intraperitoneal; summary of the method: as §1
Mus musculus [24] = assay: The compound was tested for mean survival time for 15 mice implanted Intraperitoneally with P-388/0 Leukemia cell line at 20 mg/kg; conditions: route intraperitoneal; summary of the method: as §2
Mus musculus [25] = assay: The compound was tested for mean survival time for 15 mice implanted Intraperitoneally with P-388/0 Leukemia cell line at 30 mg/kg; conditions: route intraperitoneal; summary of the method: as §2
Mus musculus [26] = assay: The compound was tested for mean survival time for 15 mice implanted Intraperitoneally with P-388/FU Leukemia cell line at 20 mg/kg; conditions: route intraperitoneal; summary of the method: as §2
Mus musculus [27] = assay: The compound was tested for mean survival time for 15 mice implanted Intraperitoneally with P-388/FU Leukemia cell line at 30 mg/kg; conditions: route intraperitoneal; summary of the method: as §2
Mus musculus [28] = assay: The compound was tested for mean survival time for 15 mice implanted Intraperitoneally with P-388/FU Leukemia cell line at 40 mg/kg; conditions: route intraperitoneal; summary of the method: as §2
Mus musculus [29] = assay: The compound was tested for change in weight for mice implanted intraperitoneally with P-388/0 Leukemia cell line at 20 mg/kg; conditions: route intraperitoneal
Summary of the method: (§4)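 Male BDF1 mice (six per group, average 22 g) given 1×10^6 P-388 cells ip on day 0. Drug dosed ip once daily for 5 consecutive days, starting 24 h after implantation, in 0.9% saline or, where insoluble, Emulphor 620. Percentage body-weight change recorded per dose group.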

Mus musculus [30] = assay: The compound was tested for change in weight for mice implanted intraperitoneally with P-388/0 Leukemia cell line at 30 mg/kg; conditions: route intraperitoneal; summary of the method: as §4
Mus musculus [31] = assay: The compound was tested for change in weight for mice implanted intraperitoneally with P-388/FU Leukemia cell line at 20 mg/kg; conditions: route intraperitoneal; summary of the method: as §4
Mus musculus [32] = assay: The compound was tested for change in weight for mice implanted intraperitoneally with P-388/FU Leukemia cell line at 30 mg/kg; conditions: route intraperitoneal; summary of the method: as §4
Mus musculus [33] = assay: The compound was tested for change in weight for mice implanted intraperitoneally with P-388/FU Leukemia cell line at 40 mg/kg; conditions: route intraperitoneal; summary of the method: as §4

O=c1[nH]c(=O)n([C@H]2C[C@H](O)[C@@H](CO)O2)cc1F [FLOXURIDINE]
ILS at 67 mg/kg (Mus musculus [1]): 9% | ILS at 100 mg/kg (Mus musculus [2]): 73% | ILS at 150 mg/kg (Mus musculus [3]): 82% | ILS at 67 mg/kg (Mus musculus [4]): 45% | ILS at 100 mg/kg (Mus musculus [5]): 18% | ILS at 150 mg/kg (Mus musculus [6]): 18% | MST (Mus musculus [7]): 19 days | MST (Mus musculus [8]): 20 days | MST (Mus musculus [9]): 16 days | MST (Mus musculus [10]): 13 days | MST (Mus musculus [11]): 13 days | MST (Mus musculus [12]): 12 days | Weight change (Mus musculus [13]): -10% | Weight change (Mus musculus [14]): -4% | Weight change (Mus musculus [15]): -5% | Weight change (Mus musculus [16]): -2% | Weight change (Mus musculus [17]): -6% | Weight change (Mus musculus [18]): -10%

O=c1[nH]cc(F)c(=O)[nH]1 [FLUOROURACIL]
ILS at 40 mg/kg (Mus musculus [19]): -18% | ILS at 20 mg/kg (Mus musculus [20]): -9% | ILS at 20 mg/kg (Mus musculus [21]): 45% | ILS at 30 mg/kg (Mus musculus [22]): 55% | ILS at 30 mg/kg (Mus musculus [23]): -18% | MST (Mus musculus [24]): 16 days | MST (Mus musculus [25]): 17 days | MST (Mus musculus [26]): 10 days | MST (Mus musculus [27]): 9 days | MST (Mus musculus [28]): 9 days | Weight change (Mus musculus [29]): -5% | Weight change (Mus musculus [30]): -15% | Weight change (Mus musculus [31]): -6% | Weight change (Mus musculus [32]): -15% | Weight change (Mus musculus [33]): -18%
